PTEN del growth: growth suppression of PTEN-null HCT116, primary screen, cell-based, CellTiter-Glo. HCT116 PTEN-null viability, 60 h; active compounds read low. viability, % at 10 µM. hit rate 1.2% among 140,000;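 active = viability at or below a set limit, 4 SD under the median of all tested compounds, cut at about 3.7% in these data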;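 also: PTEN knockout HCT116 line with beta catenin targeted HCT116 as companion control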
bCat KO growth: primary screen for growth suppressors in beta-catenin knockout HCT116 cells (colon tumor, human); HCT116 beta-catenin knockout viability, CellTiter-Glo, 60 h; active compounds read low; viability, % at 10 µM; hit rate 1.5% among 140,000; AID 818, 2007;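 active = viability at or under a set limit, the compound median less 4 SD, cut at about 6% in these data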;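 also: 0% = Hyamine 1622 control at 20 µM and 100% = untreated cell control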
TNAP inh hi DEA: human TNAP enzyme inhibitors, primary screen, biochemical, luminescent, high phosphate acceptor level, uHTS | Alkaline phosphatase, tissue-nonspecific isozyme (Homo sapiens), P05186 | purified TNAP, CDP-star luminescence, 1 M DEA | inhibition, % at 20 µM | hit rate 0.03% among 200,000 | AID 1135, 2008;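 active = over 50% inhibition of tissue-nonspecific alkaline phosphatase at 20 µM in the single-dose screen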;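 also: plate controls were DMSO wells for no effect and EDTA-quenched wells as full inhibition for full effect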
Target sequence (P05186 whole entry, looked up): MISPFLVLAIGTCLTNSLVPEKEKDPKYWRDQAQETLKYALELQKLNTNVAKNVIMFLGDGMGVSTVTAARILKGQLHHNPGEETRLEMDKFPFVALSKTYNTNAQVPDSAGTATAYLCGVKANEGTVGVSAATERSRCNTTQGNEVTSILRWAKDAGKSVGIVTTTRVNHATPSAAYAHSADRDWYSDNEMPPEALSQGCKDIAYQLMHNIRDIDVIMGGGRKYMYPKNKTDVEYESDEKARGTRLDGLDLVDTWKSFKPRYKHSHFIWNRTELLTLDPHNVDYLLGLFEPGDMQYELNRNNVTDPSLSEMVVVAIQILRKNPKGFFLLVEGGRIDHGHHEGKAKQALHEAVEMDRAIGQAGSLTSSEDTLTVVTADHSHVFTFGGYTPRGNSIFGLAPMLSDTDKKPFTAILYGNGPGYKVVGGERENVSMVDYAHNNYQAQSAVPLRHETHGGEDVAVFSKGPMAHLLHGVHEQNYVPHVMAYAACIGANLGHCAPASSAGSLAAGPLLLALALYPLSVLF
TNAP act hiacc: TNAP activators at high phosphate acceptor level, primary screen, biochemical, luminescence, uHTS. Alkaline phosphatase, tissue-nonspecific isozyme (Homo sapiens), P05186. purified TNAP, CDP-star luminescence, 1 M DEA, 30 min; active compounds read high; 0 = EDTA background, 1 = DMSO-only activity. activation factor at 20 µM. 200,000 tested, under 10 active;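 active = activation factor at least 2 at 20 µM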
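Measured by: Luminescent substrate turnover signal | Test system: Human TNAP | Input: TNAP 1/800 final | Dosing: 20 µM single point | Schedule: 30 min, room temperature | Controls: EDTA wells as negative control, DMSO wells as positive control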
L major viab: Leishmania major promastigote growth inhibition, primary screen | inhibition, % at 10 µM | Leishmania major promastigotes, resazurin fluorescence viability | hit rate 9% among 200,000 | AID 1063, 2008; in the data active = inhibition above about 50%;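 also: promastigotes grown with compound for 44 hours at 28 °C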
TNAP inh no acc: human TNAP enzyme inhibitors, primary screen, biochemical, luminescent, no phosphate acceptor, uHTS | Alkaline phosphatase, tissue-nonspecific isozyme (Homo sapiens), P05186 | purified TNAP, CDP-star luminescence, 30 min | hit rate 0.26% among 200,000 | inhibition, % at 20 µM;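 active = tissue-nonspecific alkaline phosphatase inhibition above about 50% at 20 µM in the single-dose screen, limit read from the data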;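 also: 0% = DMSO negative control and 100% = EDTA positive control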
L major 1uM: Leishmania major promastigote growth inhibition, confirmation, 1 µM repeat of primary hits | inhibition, % at 1 µM | L. major promastigote growth, resazurin fluorescence, 48 h | hit rate 13% among 1,100 | shares compounds with L major viab;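 active = inhibition above about 50% in both repeat tests, limit read from the data; inconclusive = one repeat under the set limit, the other over it; inactive = both repeats under the set limit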
* = called active by the depositor; u = inconclusive; x = not tested or not shown. The list is not random: actives were taken first. Their share in the collection is about 9.6%.

SMILES	PTEN del growth	bCat KO growth	TNAP inh hi DEA	TNAP act hiacc	L major viab	TNAP inh no acc	L major 1uM
O=C(N/N=C/c1ccccn1)c1cc(-c2ccccc2Cl)n[nH]1	x	x	0.7	1	47.5	-144.5	x
CCC(=O)N(CCc1ccc(OC)c(OC)c1)Cc1cc2ccc(C)cc2n2nnnc12	x	x	-0.1	1	19.0	-5.7	x
CNC(=S)N1N=C(c2ccc(OC)cc2)CC1c1ccc(N(C)C)cc1 (stereo not given)	79.8	88.8	-6.6	1.1	4.8	-6.8	x
COC(=O)NNC(=O)CCCOc1ccc(Cl)cc1Cl	98.1	95.8	2.9	1	-2.8	-8.2	x
Fc1ccc(CSc2nnc(-c3cccnc3)o2)cc1	x	x	0.7	1	-8.7	-0.6	x
CCOC(=O)c1c(C)oc2c1C(=O)c1ccccc1C2=O	x	x	-0.2	1	97.9*	-29.2	14.2
COc1ccc([N+](=O)[O-])cc1N(CC(=O)N1CCCC1)S(C)(=O)=O	x	x	0.2	1	-9.1	-0.8	x
CC(=O)c1ccccc1NS(=O)(=O)c1c(C)nn(-c2ccccc2)c1C	67.2	62.0	2.1	1	95.6*	-9.4	42.5
CCOC(=O)N1CCN(c2c(F)cc3[nH]c(=S)[nH]c3c2Br)CC1	34.7	35.0	-0.2	1	50.9*	-22.0	-14.4
CC(=O)Oc1cc2c(cc1Cl)C1(CC(c3ccccc3Cl)O2)CC(C)(C)NC(=S)N1 (stereo not given)	2.0*	2.0*	-5.8	1.1	97.8*	9.3	-15.1
CCN(CC)C(=O)n1cnc(-c2ccccc2)c1-c1ccccc1	84.8	83.5	4.7	1	69.0*	-1.0	-11.8
CC(C)Cn1nc(NS(=O)(=O)c2ccccc2)c2cc3ccccc3nc21	89.1	92.6	3.4	1	37.5	-0.2	x
OCCN1CCN(CC(O)COCC2COc3ccccc3O2)CC1 (stereo not given)	x	x	-5.3	1.1	-4.6	-11.3	x
C/C(=C\C(=O)c1ccc(Cl)s1)N(C)C	x	x	-2.4	1	-2.0	-3.9	x
C=CCn1c(N)c(C(=O)Nc2cccc(C)c2)c2nc3ccccc3nc21	22.8	19.5	0.6	1	11.2	-2.3	x
CC(C)(C)/C(O)=C/c1nc2ccccc2[nH]c1=O	100.5	93.7	10.2	0.9	-5.4	-1.5	x
O=S(=O)(CCN(CCS(=O)(=O)C(F)(F)F)CC1CCCO1)C(F)(F)F (stereo not given)	1.5*	1.6*	1.8	1	100.2*	-6.2	8.0
Cc1ccc(-c2cc[n+](Cc3ccccc3)cc2)cc1	x	x	-4.8	1	91.7*	-7.8	3.2
COc1ccc(S(=O)(=O)N2CCCCCC2)cc1N	x	x	1.1	1	-12.8	-9.1	x
CN1CCN(c2nc(-c3ccccc3)cc(C(F)(F)F)n2)CC1	94.0	98.9	-4.3	1	1.2	2.9	x
CCn1c(C)c(P(c2ccccc2)c2ccccc2)[n+]2ccccc12	x	x	-6.7	1.1	94.5*	-16.5	-10.9
CCOc1ccc(Br)cc1S(=O)(=O)Nc1ccccc1N1CCOCC1	65.5	67.6	-3.2	1	100.1*	3.2	23.0
COc1ccc(-c2cc(C(F)(F)F)n3ncc(C(=O)Nc4c(C)n(C)n(-c5ccccc5)c4=O)c3n2)cc1	x	x	-2.3	1	-1.8	-4.9	x
CN1CCCC1CCNC1C2CC3CC(C2)CC1C3 (stereo not given)	81.8	88.3	-1.7	1	53.2*	10.0	-17.7
Cc1cc(C)c(COCc2cc(/C=N/O)c(C)cc2C)cc1/C=N/O	61.2	49.6	0.5	1	88.8*	-9.8	-10.3
SMILES	PTEN del growth	bCat KO growth	TNAP inh hi DEA	TNAP act hiacc	L major viab	TNAP inh no acc	L major 1uM
N#Cc1cc(Oc2ccc3ccccc3c2)c(-n2nnc3ccccc32)cc1C#N	73.5	73.0	-6.1	1.1	52.1*	-21.1	95.7*
CCCCCCCCCCCCCCCC[n+]1ccc(C(N)=O)cc1	1.1*	1.1*	3.3	1	100.2*	25.0	8.9
CCOc1ccc(C(=O)Nc2c3c(nn2-c2cccc(Cl)c2)CS(=O)C3)cc1 (stereo not given)	89.5	81.2	0.3	1	99.9*	-0.8	11.4
CC(NC(N)=O)C(=O)Nc1ccc(Cl)c(S(=O)(=O)Nc2ccc(Cl)cc2)c1 (stereo not given)	x	x	1.1	1	3.8	-2.9	x
O=C(CN1C(=O)/C(=C/c2ccccc2F)Sc2ccccc21)N1CCN(c2ccccn2)CC1	x	x	-5.9	1.1	14.9	-2.5	x
CC(c1ccccc1C(O)(c1ccccc1)c1ccccc1)N(C)C (stereo not given)	26.6	36.4	-1.3	1	99.3*	-13.7	26.2
O=[N+]([O-])c1cc(Cl)cc(C2=NCCN2)c1	85.5	85.8	-6.1	1.1	51.6*	-15.3	-15.0
Cn1c(=O)c2c(=O)cc(NNC(=O)CC#N)[nH]c2n(C)c1=O	x	x	-8.0	1.1	-13.3	-9.9	x
CC(C)(C)c1ccc(C(=O)NCCCN2CCN(CCCNC(=O)c3ccc(C(C)(C)C)cc3)CC2)cc1	1.8*	1.3*	-9.5	1.1	99.5*	-23.8	-7.8
COc1ccc(C(=O)Nc2ccc(-c3ccc(NC(=O)c4ccc(OC)cc4)c(OC)c3)cc2OC)cc1	87.0	77.8	-3.1	1	19.2	-18.3	x
CCN(CC)CCn1c2ccccc2c2cnc(N)c(C#N)c21	3.9	4.3*	-4.4	1	100.3*	-10.2	3.0
C=CC[n+]1c(-c2ccc(OC)c(OC)c2)csc1NNC(=O)Nc1ccccc1	35.2	16.5	-5.0	1.1	100.0*	-15.3	46.7
O=C(CN1CCc2ccccc2C1)N1CCN(S(=O)(=O)c2ccccc2)CC1	93.9	98.8	-2.1	1	90.3*	-5.4	30.7
CCCCCCCCCCCCCCCC[n+]1cccc(C(=O)N(CC)CC)c1	1.5*	1.5*	1.4	1	100.4*	-1.1	79.4*
CC1(C)CC(=O)c2cc(C(=O)NNc3ccccc3)c(=O)n(-c3ccccc3)c2C1	x	x	-1.7	1	52.3*	-10.3	10.7
N/N=C(\c1ccccc1)C12CN3CN(CN(C3)C1)C2	94.3	93.0	-1.0	1	52.0*	-8.3	-14.4
CS(=O)(=O)N1CCN(c2ccccc2NC(=O)c2cc(Br)ccc2Cl)CC1	x	x	-2.0	1	16.8	-9.3	x

Screens from PubChem.
